Results published in ChEMBL document CHEMBL2086292, “Chalcogenopyrylium compounds as modulators of the ATP-binding cassette transporters P-glycoprotein (P-gp/ABCB1) and multidrug resistance protein 1 (MRP1/ABCC1)” (J Med Chem, 2012).
“And” between values parts separate entries of the source, which are not always exact repeats. Identical values can stand only once. Blank lines part the entries; values can stand above or below the compound they belong to.

Assays:
P-gp (ABCB1) = P-gp (ABCB1) (Homo sapiens, UniProt P08183); assay: (§1) Induction of ATPase activity of human His10-tagged P-gp expressed in BHK cells assessed as inorganic phosphate release after 30 mins relative to control; assay type: cell-based; conditions: human His10-tagged P-gp expressed in BHK cells, read-out: FC
Method in brief: (§2)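 Human P-gp with C-terminal His10 tag, stably expressed in BHK cells, purified by Ni-chelate chromatography and mixed 1:1 with 10 mg/mL sheep brain phosphatidylethanolamine in TBS (10 mM Tris/HCl pH 7.4, 150 mM NaCl), then sonicated. Compound titrated, 30 min at 37 °C. Inorganic phosphate released from ATP measured. Vmax expressed as fold over basal activity; KM is the concentration giving half-maximal stimulation.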

[1] = target: T1, MRP1 (Multidrug resistance-associated protein 1) (Homo sapiens, UniProt P33527); assay: Inhibition of human MRP1 mediated uptake of [3H]E2-17betaG in HEK cell membrane vesicles at 30 uM by liquid scintillation counting relative to control; assay type: cell membranes, HEK293; conditions: HEK cell membrane vesicles with human MRP1, probe [3H]E2-17betaG
Method in brief: (§3)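 Inside-out membrane vesicles from HEK cells stably transfected with human MRP1. Vesicle protein (2 μg) incubated in Tris-sucrose buffer pH 7.4 with 400 nM [3H]E2-17βG, 4 mM ATP or AMP and 10 mM MgCl2, 3 min at 37 °C, in duplicate; DMSO ≤1% final. Stopped by ice-cold dilution and rapid filtration, then scintillation counted. ATP-dependent uptake taken as ATP minus AMP values; inhibition reported as percent.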

MDCK-II [2] = assay: Inhibition of P-gp expressed in MDCK2-MDR1 cells at 25 uM by calcein AM accumulation assay relative to LSN 335984; assay type: cell-based
Method in brief: (§4)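 MDCKII cells transfected with wild-type human MDR1, seeded at 40000 cells/well and used on day 4. Washed in DPBS with 10 mM HEPES pH 7.4, then compound in the same buffer 30 min at 37 °C. Replaced with compound plus 0.5 μg/mL calcein AM for a further 20 min. Fluorescence read at Ex 485/Em 530 nm. Signal expressed relative to 5 μM LSN 335984, taken as complete inhibition; vehicle 0.25% DMSO. IC50 from 1:1 serial dilutions by variable-slope sigmoidal fit.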

MDCK-II [3] = assay: Inhibition of P-gp expressed in MDCK2-MDR1 cells at 5 uM by calcein AM accumulation assay relative to LSN 335984; assay type: cell-based; method in brief: as §4
[4] = target: T1, MRP1 (Multidrug resistance-associated protein 1); assay: Inhibition of human MRP1-mediated uptake of [3H]E2-17betaG in HEK cell membrane vesicles at 1 uM by liquid scintillation counting relative to control; assay type: cell membranes, HEK293; conditions: HEK cell membrane vesicles with human MRP1, probe [3H]E2-17betaG; method in brief: as §3
P-glycoprotein (MDR1) [5] = assay: P-glycoprotein-mediated transport in MDCK2-MDR1 cells assessed as permeability across apical to basolateral side at 5 uM after 1 hr; conditions: dog, MDCK-MDR1
[6] = Octanol-water partition coefficient, log P of the compound in PBS at pH 7.4 after 1 hr by shake flask method; assay type: physicochemical
Method in brief: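 Shake-flask method: saturated n-octanol solution shaken with an equal volume of PBS pH 7.4 for 3–5 min, then left to settle 1 h at 23 °C. Concentration in each layer measured spectrophotometrically.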

[7] = target: T1, MRP1 (Multidrug resistance-associated protein 1); assay: Inhibition of human MRP1-mediated uptake of [3H]E2-17betaG in HEK cell membrane vesicles at 10 uM by liquid scintillation counter; assay type: cell membranes, HEK293; conditions: HEK cell membrane vesicles with human MRP1, probe [3H]E2-17betaG; method in brief: as §3
[8] = Inhibition of P-gp mediated [3H]VIN efflux in MDCK2-MDR1 cells by scintillation counter; assay type: cell-based; conditions: MDCK-II
Method in brief: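 MDCKII-MDR1 monolayers on Transwell filters, used on day 6. Rinsed in DPBSH, then preincubated 30 min at 37 °C with compound ([…]) in BSA/DPBSH. [3H]vinblastine (0.25 μCi/mL) plus compound added basolaterally and fresh compound solution added apically. Apical buffer replaced every 10 min; apical radioactivity counted by scintillation. IC50 fitted.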

[9] = Inhibition of P-gp expressed in MDCK2-MDR1 cells by calcein AM accumulation assay; assay type: cell-based; conditions: MDCK-II
Method in brief: as §4, with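 “min.” for “min. Fluorescence read at Ex 485/Em 530 nm. Signal expressed relative to 5 μM LSN 335984, taken as complete inhibition; vehicle 0.25% DMSO.”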

[10] = Normalized ratio of the compound assessed as ratio of PBA/AB in absence of LSN 335984 to ratio of PBA/AB in presence of LSN 335984 in MDCK2-MDR1 cells at 5 uM after 1 hr; assay type: ADME, cell-based, Canis lupus familiaris; conditions: dog, mdck-mdr1, 1 h
Method in brief: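 MDCKII-MDR1 cells seeded at 50000 cells/cm² on Transwell filters, used on day 6. Preincubated 30 min with 4.3 mg/mL BSA in DPBSH, with or without 5 μM LSN 335984. Compound (5 μM) added to the apical or basolateral donor chamber and incubated 1 h at 37 °C with nutation. Donor and receiver samples quantified by LC-MS/MS. AB and BA permeabilities calculated. Normalized ratio is the BA/AB ratio without inhibitor divided by the ratio with inhibitor.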

P-glycoprotein (MDR1) [11] = assay: P-glycoprotein-mediated transport in MDCK2-MDR1 cells assessed as permeability across basolateral to apical side at 5 uM after 1 hr; conditions: dog, MDCK-MDR1
[12] = target: T1, MRP1 (Multidrug resistance-associated protein 1); assay: Inhibition of human MRP1 mediated uptake of [3H]E2-17betaG in HEK cell membrane vesicles at 5 uM by liquid scintillation counting relative to control; assay type: cell membranes, HEK293; conditions: HEK cell membrane vesicles with human MRP1, probe [3H]E2-17betaG
Method in brief: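 Inside-out vesicles from stably transfected HEK-MRP1 cells (2 μg protein) in Tris-sucrose buffer pH 7.4 with [³H]E₂17βG 400 nM, ATP or AMP 4 mM, MgCl₂ 10 mM, 3 min at 37 °C, compound at 5 μM; DMSO ≤1%; stopped by ice-cold dilution, rapid filtration, scintillation counting; ATP-dependent uptake = ATP minus AMP; duplicate wells.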

[13] = target: ATP-dependent translocase ABCB1 (Homo sapiens, UniProt P08183); assay: as §1; assay type: cell-based; conditions: bhk, 0.5 h; method in brief: as §2
ATP-dependent translocase ABCB1, sequence (P08183 whole entry): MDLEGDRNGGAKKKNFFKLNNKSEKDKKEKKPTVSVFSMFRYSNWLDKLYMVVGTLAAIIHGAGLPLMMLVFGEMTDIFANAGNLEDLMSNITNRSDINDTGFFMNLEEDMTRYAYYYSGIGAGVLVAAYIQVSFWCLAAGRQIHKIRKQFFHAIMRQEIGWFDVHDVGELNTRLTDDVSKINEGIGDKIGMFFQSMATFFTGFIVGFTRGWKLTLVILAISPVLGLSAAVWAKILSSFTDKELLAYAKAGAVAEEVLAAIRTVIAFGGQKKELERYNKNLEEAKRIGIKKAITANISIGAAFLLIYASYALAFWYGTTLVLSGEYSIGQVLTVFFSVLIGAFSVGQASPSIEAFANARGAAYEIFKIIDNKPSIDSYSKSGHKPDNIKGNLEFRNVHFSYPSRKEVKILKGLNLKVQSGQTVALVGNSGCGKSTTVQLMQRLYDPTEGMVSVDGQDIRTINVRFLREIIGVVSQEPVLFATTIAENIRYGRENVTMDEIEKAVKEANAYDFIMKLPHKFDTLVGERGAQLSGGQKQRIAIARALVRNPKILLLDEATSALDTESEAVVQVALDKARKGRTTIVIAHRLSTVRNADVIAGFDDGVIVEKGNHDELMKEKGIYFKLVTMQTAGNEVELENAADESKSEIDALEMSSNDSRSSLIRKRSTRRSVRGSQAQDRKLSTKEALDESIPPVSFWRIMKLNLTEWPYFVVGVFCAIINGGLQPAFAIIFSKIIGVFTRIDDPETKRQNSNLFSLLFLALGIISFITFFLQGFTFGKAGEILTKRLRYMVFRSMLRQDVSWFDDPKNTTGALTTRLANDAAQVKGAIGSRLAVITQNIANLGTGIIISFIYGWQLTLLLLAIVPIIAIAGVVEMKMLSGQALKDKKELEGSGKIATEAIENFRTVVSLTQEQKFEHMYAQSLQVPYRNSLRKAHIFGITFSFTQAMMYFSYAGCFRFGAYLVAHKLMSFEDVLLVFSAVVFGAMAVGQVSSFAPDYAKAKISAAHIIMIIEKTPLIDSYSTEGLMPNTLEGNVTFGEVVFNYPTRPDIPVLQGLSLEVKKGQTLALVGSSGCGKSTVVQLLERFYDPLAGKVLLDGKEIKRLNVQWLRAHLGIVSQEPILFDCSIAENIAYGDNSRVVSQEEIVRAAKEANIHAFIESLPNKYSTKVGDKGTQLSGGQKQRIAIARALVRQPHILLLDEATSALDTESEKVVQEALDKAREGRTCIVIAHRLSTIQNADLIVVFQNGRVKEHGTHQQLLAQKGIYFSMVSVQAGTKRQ

T1 sequence (P33527 whole entry): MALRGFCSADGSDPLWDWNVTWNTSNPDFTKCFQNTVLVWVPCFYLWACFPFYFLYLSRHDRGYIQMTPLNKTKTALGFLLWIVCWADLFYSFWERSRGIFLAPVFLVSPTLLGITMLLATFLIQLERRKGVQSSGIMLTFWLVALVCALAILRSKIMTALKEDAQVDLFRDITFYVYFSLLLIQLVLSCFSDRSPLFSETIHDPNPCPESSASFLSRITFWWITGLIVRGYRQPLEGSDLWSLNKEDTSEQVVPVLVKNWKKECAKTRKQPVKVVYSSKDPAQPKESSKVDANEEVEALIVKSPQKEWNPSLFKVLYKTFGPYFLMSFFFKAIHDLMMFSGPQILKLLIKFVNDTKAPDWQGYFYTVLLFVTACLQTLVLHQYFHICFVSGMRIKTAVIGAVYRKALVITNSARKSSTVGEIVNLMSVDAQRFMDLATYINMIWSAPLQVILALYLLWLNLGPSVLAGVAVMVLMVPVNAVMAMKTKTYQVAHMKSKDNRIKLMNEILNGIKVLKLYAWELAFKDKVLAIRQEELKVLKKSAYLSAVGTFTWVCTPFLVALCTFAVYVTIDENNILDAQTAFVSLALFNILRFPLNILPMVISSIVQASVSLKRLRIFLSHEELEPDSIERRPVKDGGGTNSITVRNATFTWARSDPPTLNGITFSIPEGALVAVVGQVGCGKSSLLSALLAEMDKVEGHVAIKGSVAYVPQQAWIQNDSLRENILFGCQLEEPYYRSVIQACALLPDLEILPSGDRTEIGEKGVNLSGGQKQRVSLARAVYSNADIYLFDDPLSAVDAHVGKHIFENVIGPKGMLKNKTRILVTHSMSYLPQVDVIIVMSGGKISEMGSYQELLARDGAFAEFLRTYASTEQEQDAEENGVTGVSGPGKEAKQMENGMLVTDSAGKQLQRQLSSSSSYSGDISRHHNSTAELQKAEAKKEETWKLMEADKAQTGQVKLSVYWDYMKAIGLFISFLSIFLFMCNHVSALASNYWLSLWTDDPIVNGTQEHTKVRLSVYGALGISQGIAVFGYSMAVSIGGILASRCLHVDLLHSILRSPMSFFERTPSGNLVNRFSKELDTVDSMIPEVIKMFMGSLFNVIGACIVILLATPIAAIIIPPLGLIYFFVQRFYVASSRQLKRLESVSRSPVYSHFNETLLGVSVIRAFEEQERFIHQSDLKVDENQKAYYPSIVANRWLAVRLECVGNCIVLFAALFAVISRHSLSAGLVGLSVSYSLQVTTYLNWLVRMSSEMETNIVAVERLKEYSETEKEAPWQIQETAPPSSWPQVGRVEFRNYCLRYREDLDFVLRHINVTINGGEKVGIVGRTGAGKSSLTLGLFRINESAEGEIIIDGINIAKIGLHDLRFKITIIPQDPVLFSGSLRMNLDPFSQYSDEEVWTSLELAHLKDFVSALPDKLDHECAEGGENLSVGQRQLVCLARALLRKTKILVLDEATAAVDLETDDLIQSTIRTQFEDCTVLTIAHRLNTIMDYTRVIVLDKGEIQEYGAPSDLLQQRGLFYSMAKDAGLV
P-gp (ABCB1), sequence (P08183 whole entry): as the sequence (P08183 whole entry) above

Structure (SMILES): Nc1ccc(-c2cc(-c3ccc(N4CCOCC4)cc3)cc(-c3ccccc3)[te+]2)cc1
fold induction at 0.5 h (P-gp (ABCB1)): 4.5 | inhibition at 30 µM [1]: 96%

Structure (SMILES): CN(C)c1ccc(-c2cc(-c3ccc(N(C)C)cc3)[s+]c(C(C)(C)C)c2)cc1
fold induction at 0.5 h (P-gp (ABCB1)): 7.2 | inhibition at 30 µM [1]: 94%

Structure (SMILES): CN(C)c1ccc(-c2cc(-c3ccc(N(C)C)cc3)[te+]c(C(C)(C)C)c2)cc1
fold induction at 0.5 h (P-gp (ABCB1)): 8.4 | inhibition at 30 µM [1]: 96%

Structure (SMILES): c1ccc(-c2cc(-c3ccc(N4CCOCC4)cc3)[te+]c(-c3ccc(N4CCOCC4)cc3)c2)cc1
fold induction at 0.5 h (P-gp (ABCB1)): 4 | inhibition at 30 µM [1]: 89%

Structure (SMILES): CN(C)c1ccc(-c2cc(-c3ccc(C(=S)N4CCCCC4)s3)cc(-c3ccc(N(C)C)cc3)[s+]2)cc1.[Cl-]
inhibition at 1 µM [4]: 25% | Papp A-B at 1 h, 5 µM (P-glycoprotein (MDR1) [5]): 1.1 nm/s | logD at 1 h [6]: 1.6 | inhibition at 10 µM [7]: 81% | fold induction at 0.5 h (P-gp (ABCB1)): 5.7 | IC50 [8]: 6.6 µM | IC50 [9]: 34 µM | Ratio [10]: 8 | Papp B-A at 1 h, 5 µM (P-glycoprotein (MDR1) [11]): 16 nm/s

Structure (SMILES): CC(C)(C)c1cc(-c2ccc(C(=S)N3CCCCC3)s2)cc(C(C)(C)C)[te+]1
inhibition at 5 µM [12]: 50% | fold induction at 0.5 h (P-gp (ABCB1)): 7.4

Structure (SMILES): CCCCc1cc(-c2ccc(N(C)C)cc2)cc(-c2ccc(N(C)C)cc2)[s+]1
inhibition at 5 µM [12]: 70% | fold induction at 0.5 h (P-gp (ABCB1)): 5.9

Structure (SMILES): CC(C)(C)c1cc(-c2ccc(C(=S)N3CCCCC3)s2)cc(C(C)(C)C)[s+]1
inhibition (MDCK-II [2]): 27% and < 7% | inhibition (MDCK-II [3]): 3.6%

Structure (SMILES): Cc1cc(C(C)(C)C)[se+]c(C(C)(C)C)c1
inhibition at 30 µM [1]: 0%

Structure (SMILES): Cc1cc(-c2ccccc2)[s+]c(-c2ccccc2)c1
inhibition at 1 µM [4]: 0%

Second part, led by results:

fold induction at 0.5 h (P-gp (ABCB1)): 7.9 | inhibition at 30 µM [1]: 34%
Structure (SMILES): CCN(CC)C(=O)c1ccccc1-c1cc(C(C)(C)C)[s+]c(C(C)(C)C)c1
inhibition (MDCK-II [2]): 0% | inhibition (MDCK-II [3]): 0%

fold change (FC) [13]: 4.4 | inhibition at 30 µM [1]: 71%
Structure (SMILES): CC(C)(C)c1cc(-c2ccc(C(=S)N3CCCCC3)s2)cc(C(C)(C)C)[s+]1.F[P-](F)(F)(F)(F)F

fold induction at 0.5 h (P-gp (ABCB1)): 13.5 | inhibition at 30 µM [1]: 43%
Structure (SMILES): CCN(CC)C(=O)c1ccccc1-c1cc(-c2ccc(N(C)C)cc2)[s+]c(C(C)(C)C)c1
inhibition (MDCK-II [2]): 13% | inhibition (MDCK-II [3]): 2%

inhibition at 1 µM [4]: 0% | Papp A-B at 1 h, 5 µM (P-glycoprotein (MDR1) [5]): 1.8 nm/s | logD at 1 h [6]: 0.7 | inhibition at 10 µM [7]: 32% | fold induction at 0.5 h (P-gp (ABCB1)): 3.7 | Ratio [10]: 15 | Papp B-A at 1 h, 5 µM (P-glycoprotein (MDR1) [11]): 300 nm/s
Structure (SMILES): CC(C)(C)c1cc(-c2ccc(C(=S)N3CCCCC3)s2)cc(C(C)(C)C)[s+]1.[Cl-]

inhibition at 1 µM [4]: 0% | Papp A-B at 1 h, 5 µM (P-glycoprotein (MDR1) [5]): 3.8 nm/s | logD at 1 h [6]: 0.2 | inhibition at 10 µM [7]: 11% | fold induction at 0.5 h (P-gp (ABCB1)): 5.5 | Ratio [10]: 10 | Papp B-A at 1 h, 5 µM (P-glycoprotein (MDR1) [11]): 59 nm/s
Structure (SMILES): CC(C)(C)c1cc(-c2ccc(C(=O)N3CCCCC3)s2)cc(C(C)(C)C)[s+]1.F[P-](F)(F)(F)(F)F
inhibition (MDCK-II [2]): < 7%

inhibition at 1 µM [4]: 8% | fold induction at 0.5 h (P-gp (ABCB1)): 3.5
Structure (SMILES): CC(C)(C)c1cc(-c2ccc(C(=O)O)s2)cc(C(C)(C)C)[s+]1
inhibition (MDCK-II [2]): 0% | inhibition (MDCK-II [3]): 0%

fold induction at 0.5 h (P-gp (ABCB1)): 4.3 | inhibition at 30 µM [1]: 81%
Structure (SMILES): CC(C)(C)c1cc(-c2ccc(C(=S)N3CCCCC3)s2)cc(C(C)(C)C)[se+]1
